“And” between values parts separate entries of the source, which are not always exact repeats. Identical values can stand only once.
Legend:
hERG channel [1] = target: T1, hERG channel (Homo sapiens, UniProt Q12809); details: for hERG binding of [3H]dofetilide relative to vehicle controls (reduced to): 10 μM; for Rel. Pot., channel binding: relative potency compared to AZA1
hERG channel [2] = target: T1, hERG channel; details: for Maximum inhibition of hERG currents: 1.9 μM, mean ± SEM, n = 3; for Rel. Pot., patch clamp: relative potency compared to AZA1
hERG channel [3] = target: T1, hERG channel; details: for Thallium flux via hERG relative to vehicle controls (reduced to): 30 μM, mean ± SEM, n = 3; for Rel. Pot., thallium flux: relative potency compared to AZA1
[4] = system: Jurkat T lymphocyte cells; details: fold more potent than AZA1; cited from earlier work
Y652A hERG1 channels = Y652A hERG1 channels (Homo sapiens, UniProt Q12809, Y652A); test: Two-electrode voltage clamp of Y652A hERG1 channels in Xenopus oocytes; assay type: cell-based; details: 10 μM
F656T hERG1 channels = F656T hERG1 channels (Homo sapiens, UniProt Q12809, F656T); test: Two-electrode voltage clamp of F656T hERG1 channels in Xenopus oocytes; assay type: cell-based; details: 10 μM
hEAG1 channels = target: T2, hEAG1 channels (Homo sapiens, UniProt O95259); test: Two-electrode voltage clamp of hEAG1 channels in Xenopus oocytes; assay type: cell-based; details: 10 μM, n = 4
T2 sequence (O95259 1-962 isoform O95259-2): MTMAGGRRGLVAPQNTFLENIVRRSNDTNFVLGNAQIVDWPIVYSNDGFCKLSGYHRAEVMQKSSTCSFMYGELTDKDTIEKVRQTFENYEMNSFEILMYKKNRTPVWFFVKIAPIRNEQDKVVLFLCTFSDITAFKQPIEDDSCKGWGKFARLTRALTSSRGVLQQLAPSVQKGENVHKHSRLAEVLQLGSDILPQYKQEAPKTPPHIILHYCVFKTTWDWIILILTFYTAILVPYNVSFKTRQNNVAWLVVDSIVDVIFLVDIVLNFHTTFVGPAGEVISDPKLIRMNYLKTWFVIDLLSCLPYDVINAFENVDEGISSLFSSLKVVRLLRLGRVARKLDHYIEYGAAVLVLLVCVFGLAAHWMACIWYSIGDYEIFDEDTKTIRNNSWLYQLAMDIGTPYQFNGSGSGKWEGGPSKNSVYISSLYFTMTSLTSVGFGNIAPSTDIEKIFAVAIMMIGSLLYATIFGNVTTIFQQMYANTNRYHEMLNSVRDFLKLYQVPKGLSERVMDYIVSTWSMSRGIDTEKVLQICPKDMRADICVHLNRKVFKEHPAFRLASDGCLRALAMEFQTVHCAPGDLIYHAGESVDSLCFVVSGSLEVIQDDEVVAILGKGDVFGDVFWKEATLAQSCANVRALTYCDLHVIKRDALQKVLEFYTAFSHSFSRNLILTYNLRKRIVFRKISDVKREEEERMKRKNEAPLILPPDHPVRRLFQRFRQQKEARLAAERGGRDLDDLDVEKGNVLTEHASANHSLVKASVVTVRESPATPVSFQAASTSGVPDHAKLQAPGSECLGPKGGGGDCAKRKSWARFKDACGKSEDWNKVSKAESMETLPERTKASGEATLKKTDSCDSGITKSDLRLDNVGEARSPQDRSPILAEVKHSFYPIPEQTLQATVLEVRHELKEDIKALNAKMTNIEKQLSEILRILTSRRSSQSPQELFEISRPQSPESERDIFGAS
How it was run: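 Stage IV–V Xenopus oocytes were injected with ~0.2 ng WT or mutant hEAG1 cRNA, held 2–3 days at 18 °C in Barth's saline, and recorded by two-electrode clamp at 22–24 °C. Holding was −80 mV, with 2-s steps from −70 to +40 mV. G = end-of-pulse current/(Vt − Erev), divided by a Boltzmann-extrapolated control Imax, then Boltzmann-fitted for V0.5 and k.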

WT hERG1 channels = WT hERG1 channels (Homo sapiens, UniProt Q12809); test: Two-electrode voltage clamp of WT hERG1 channels in Xenopus oocytes; assay type: cell-based
[5] = 10 μM, during 37.8 s pulse to 0 mV

For 22-demethyl-azaspiracid [AZA3], the “hERG binding of [3H]dofetilide relative to vehicle controls (reduced to)” value (hERG channel [1]) was 29.3 ± 1.6%, the “Maximum inhibition of hERG currents” value (hERG channel [2]) was 79.7 ± 1.6% and the “Rel. Pot., patch clamp” value (hERG channel [2]) was 1.0. For the same compound, the “Thallium flux via hERG relative to vehicle controls (reduced to)” value (hERG channel [3]) was 16.6 ± 0.50%, the “Rel. Pot., thallium flux” value (hERG channel [3]) was 0.7 and the “Cytotoxic potency relative to AZA1” value [4] was 4.5 fold.

For `C=C(C[C@@]12C[C@@H](C)C[C@H](O1)[C@H]1O[C@]3(C[C@H]1O2)NC[C@H](C)C[C@@H]3C)[C@H]1O[C@@](O)([C@@H](O)[C@@H]2C[C@H]3O[C@@]4(CC[C@]5(CC=C[C@@H](/C=C/CCC(=O)O)O5)O4)[C@H](C)C[C@H]3O2)[C@H](C)C[C@@H]1C` [AZA1, azaspiracid], the “Shift of V0.5 for activation” value (Y652A hERG1 channels) was -5 mV, the “Slope factor k of G-Vt relationship” value (Y652A hERG1 channels; control 6.4 ± 0.3, n = 5) was 7.3 ± 0.4 and the “V0.5 of G-Vt relationship” value (Y652A hERG1 channels; control -20.7 ± 0.6 mV, n = 5) was -26.0 ± 0.8 mV. For the same compound, the “Block of peak Itail” value (Y652A hERG1 channels; n = 5) was 76 ± 3%, the “hERG binding of [3H]dofetilide relative to vehicle controls (reduced to)” value (hERG channel [1]) was 19.7 ± 1.4% and the “Rel. Pot., channel binding” value (hERG channel [1]) was 1.0. For the same compound, the “Slope factor k of G-Vt relationship” value (F656T hERG1 channels; control 7.8 ± 0.1, n = 5) was 7.3 ± 0.1, the “V0.5 of G-Vt relationship” value (F656T hERG1 channels; control -31.0 ± 0.2 mV, n = 5) was -32.6 ± 0.3 mV and the “Reduction of peak Itail” value (F656T hERG1 channels; test potentials greater than -20 mV, n = 5) was 7 ± 1%. The “Sensitivity of channel currents to toxin” value (F656T hERG1 channels; test potentials negative to -20 mV) was “insensitive”, the “V0.5 of G-Vt relationship” value (hEAG1 channels; control 4.6 ± 0.7 mV) was 6.4 ± 0.9 mV and the “Slope factor k of G-Vt relationship” value (hEAG1 channels; control 16.3 ± 0.6) was 15.7 ± 0.7. The “Block of hEAG1 current” value (hEAG1 channels; test potential +40 mV) was 15 ± 0.8%, the “Slope factor k of G-Vt relationship” value (WT hERG1 channels; 10 μM, control 8.1 ± 0.3, n = 6) was 9.6 ± 0.3 and the “V0.5 of G-Vt relationship” value (WT hERG1 channels; 10 μM, control -22.0 ± 0.5 mV, n = 6) was -20.7 ± 0.5 mV. The “Amplitude of fast component of onset of block” value (WT hERG1 channels; [5]) was 0.325, the “Amplitude of slow component of onset of block” value (WT hERG1 channels; [5]) was 0.433 and the “τfast of onset of current block” value (WT hERG1 channels; [5]) was 2.96 s. For the same compound, the “τslow of onset of current block” value (WT hERG1 channels; [5]) was 12.66 s, the “Peak outward hERG1 current, % of control” value (WT hERG1 channels; 10 μM, measured at -10 mV, oocytes, n = 6) was 19.0 ± 2.4 % of control and the “Time constant of onset of hERG1 channel block (τonset)” value (WT hERG1 channels; 10 μM, repetitive 1-s pulses to 0 mV, oocytes) was 1.5 min. For the same compound, the “Unblocked current, % of control” value (WT hERG1 channels; 10 μM, single long pulse to 0 mV after 4 min pulse-free incubation, 10 µM) was 19% and 19.2%, the “Inhibition of peak Itail” value (WT hERG1 channels; 10 μM, tail currents at -70 mV, n = 6) was 75 ± 2% and the “Tail current deactivation time constant, fast component” value (WT hERG1 channels; at -70 mV in the presence of AZA1 (control 249 ± 8 ms), n = 6) was 205 ± 17 ms. The “Tail current deactivation time constant, slow component” value (WT hERG1 channels; at -70 mV in the presence of AZA1 (control 1003 ± 57 ms), n = 6) was 745 ± 44 ms, the “Relative amplitude of the slow component of deactivation” value (WT hERG1 channels; in the presence of AZA1 (control 0.80 ± 0.02)) was 0.72 ± 0.02 and the “Maximum inhibition of hERG currents” value (hERG channel [2]) was 79.5 ± 1.8%. For the same compound, the “Rel. Pot., patch clamp” value (hERG channel [2]) was 1.0, the “Thallium flux via hERG relative to vehicle controls (reduced to)” value (hERG channel [3]) was 10.7 ± 0.56% and the “Rel. Pot., thallium flux” value (hERG channel [3]) was 1.0.

For `C=C(C[C@@]12C[C@@H](C)C[C@@H](O1)[C@H]1O[C@]3(C[C@H]1O2)NC[C@H](C)C[C@@H]3C)[C@H]1O[C@@](O)([C@@H](O)[C@@H]2C[C@H]3O[C@@]4(CC[C@]5(CC(C)=C[C@@H](/C=C/CCC(=O)O)O5)O4)[C@H](C)C[C@H]3O2)[C@H](C)C[C@@H]1C` [AZA2, 8-methyl-azaspiracid], the “hERG binding of [3H]dofetilide relative to vehicle controls (reduced to)” value (hERG channel [1]) was 22.3 ± 1.0%, the “Rel. Pot., channel binding” value (hERG channel [1]) was 0.8 and the “Maximum inhibition of hERG currents” value (hERG channel [2]) was 87.3 ± 0.95%. For the same compound, the “Rel. Pot., patch clamp” value (hERG channel [2]) was 1.3, the “Thallium flux via hERG relative to vehicle controls (reduced to)” value (hERG channel [3]) was 9.6 ± 0.79% and the “Rel. Pot., thallium flux” value (hERG channel [3]) was 0.8. The “Cytotoxic potency relative to AZA1” value [4] was 8.3 fold.

From article PMC3444677 (Chemical research in toxicology, 2012)
